Data published in ChEMBL document CHEMBL1828575, “Design, synthesis and antiproliferative activities of biarylolefins based on polyhydroxylated and carbohydrate scaffolds” (Eur J Med Chem, 2011).

Columns and labels:
Format in all cases: functional
NCI-H23 = test: Cytotoxicity against human NCI-H23 cells assessed as cellular growth at 10 uM after 48 hrs by SRB assay
Method in brief: (§1)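 NCI-60 panel lines grown in RPMI 1640 with 5% FBS and 2 mM L-glutamine. Plated at 5000–40,000 cells/well and preincubated 24 h at 37 °C, 5% CO₂, with time-zero plates fixed in TCA. Compounds, dissolved in DMSO and diluted in medium, were applied for 48 h. Cells were TCA-fixed (10% final for adherent, 16% for suspension) and stained with 0.4% SRB in 1% acetic acid. Dye was solubilised in 10 mM Tris base and read at 515 nm; growth was expressed as a percentage of untreated control.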

IGROV-1 = test: Antitumor activity against human IGROV1 cells after 48 hrs by SRB assay; settings: IGROV-1, 48 h
Method in brief: (§2)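 NCI60 panel in RPMI 1640 with 5% FBS and 2 mM L-glutamine. Cells were plated at 5000–40,000/well by doubling time, held 24 h, then time-zero plates were TCA-fixed. Five concentrations (10-fold or half-log dilutions of DMSO stocks) were applied for 48 h at 37 °C, 5% CO2. Cells were fixed with cold TCA (10% final adherent, 16% suspension) and stained with 0.4% SRB. Bound dye was dissolved in 10 mM Tris and read at 515 nm. GI50, TGI and LC50 were calculated per line.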

A549 [1] = test: Cytotoxicity against human A549 cells assessed as cellular growth at 10 uM after 48 hrs by SRB assay
Method in brief: (§3)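 NCI60 single-dose screen of cells in RPMI 1640 with 5% FBS and 2 mM L-glutamine, preincubated 24 h at 37 °C, 5% CO₂. Cells were then exposed 48 h to compound added from DMSO stock. TCA-fixed, stained with 0.4% SRB in 1% acetic acid, dye solubilised in 10 mM Tris base and read at 515 nm. Growth is given as percent of untreated control.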

SF-539 = test: Antitumor activity against human SF539 cells after 48 hrs by SRB assay; settings: SF-539, 48 h
Method in brief: (§4)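 NCI60 panel cells grown in RPMI 1640 with 5% FBS and 2 mM L-glutamine, plated at 5000–40,000 cells/well and preincubated 24 h at 37 °C, 5% CO₂. Compound was added from DMSO at five concentrations, 10-fold or 1/2 log dilutions, then incubated 48 h.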

DU-145 = test: Antitumor activity against human DU145 cells after 48 hrs by SRB assay; settings: DU-145, 48 h; method in brief: as §2
EKVX [2] = test: Cytotoxicity against human EKVX cells assessed as cellular growth at 10 uM after 48 hrs by SRB assay; method in brief: as §3
MOLT-4 [3] = test: Cytotoxicity against human MOLT4 cells assessed as cellular growth at 10 uM after 48 hrs by SRB assay; method in brief: as §1
K562 = test: Antitumor activity against human K562 cells after 48 hrs by SRB assay; settings: K562, 48 h; method in brief: as §2
HOP-92 = test: Antitumor activity against human HOP92 cells after 48 hrs by SRB assay; settings: HOP-92, 48 h; method in brief: as §2
HCT-15 = test: Cytotoxicity against human HCT15 cells assessed as cellular growth at 10 uM after 48 hrs by SRB assay; method in brief: as §3
CAKI-1 = test: Cytotoxicity against human Caki1 cells assessed as cellular growth at 10 uM after 48 hrs by SRB assay; method in brief: as §3
RPMI-8226 = test: Antitumor activity against human RPMI8226 cells after 48 hrs by SRB assay; settings: RPMI-8226, 48 h; method in brief: as §2
MCF7 = test: Antitumor activity against human MCF7 cells after 48 hrs by SRB assay; settings: MCF7, 48 h; method in brief: as §2
OVCAR-5 = test: Cytotoxicity against human OVCAR5 cells assessed as cellular growth at 10 uM after 48 hrs by SRB assay; method in brief: as §1
EKVX [4] = test: Antitumor activity against human EKVX cells after 48 hrs by SRB assay; method in brief: as §2
BT-549 = test: Cytotoxicity against human BT549 cells assessed as cellular growth at 10 uM after 48 hrs by SRB assay; method in brief: as §3
MDA-MB-468 = test: Cytotoxicity against human MDA-MB-468 cells assessed as cellular growth at 10 uM after 48 hrs by SRB assay; method in brief: as §1
A549 [5] = test: Antitumor activity against human A549 cells after 48 hrs by SRB assay; settings: A549, 48 h; method in brief: as §2
SNB-19 = test: Antitumor activity against human SNB19 cells after 48 hrs by SRB assay; settings: SNB-19, 48 h; method in brief: as §4
MOLT-4 [6] = test: Antitumor activity against human MOLT4 cells after 48 hrs by SRB assay; settings: MOLT-4, 48 h; method in brief: as §2
U-251 = test: Antitumor activity against human U251 cells after 48 hrs by SRB assay; settings: U-251, 48 h; method in brief: as §4
NCI-H522 = test: Antitumor activity against human NCI-H522 cells after 48 hrs by SRB assay; settings: NCI-H522, 48 h; method in brief: as §2
SK-MEL-2 = test: Antitumor activity against human SK-MEL-2 cells after 48 hrs by SRB assay; settings: SK-MEL-2, 48 h; method in brief: as §4
[7] = read-out: LC50 (the source's name)
[8] = read-out: pLC50 (the source's name) (converted)

For `COc1ccc(/C(=C2/O[C@@H]([C@H]3COC(C)(C)O3)[C@H]3OC(C)(C)O[C@@H]23)c2cc(OC)c(OC)c(OC)c2)cc1O`, the Activity (NCI-H23) was 72.29%, the GI50 (IGROV-1; read-out: GI50) was 3.32 µM and the CC50 (IGROV-1; [7]) was > 100 µM. For the same compound, the TGI (IGROV-1; read-out: TGI) was > 100 µM, the GI50 (IGROV-1; read-out: pGI50 (converted)) was 33.1 µM and the CC50 (IGROV-1; [8]) was > 100 µM. For the same compound, the TGI (IGROV-1; read-out: pTGI) was > 100 µM, the Activity (A549 [1]) was 84.24% and the GI50 (SF-539) was 2.59 µM. For the same compound, the TGI (SF-539) was 6.63 µM, the CC50 (SF-539; [7]) was > 100 µM and the GI50 (DU-145; read-out: GI50) was 3.29 µM. The CC50 (DU-145; [7]) was > 100 µM, the TGI (DU-145; read-out: TGI) was 13.8 µM and the GI50 (DU-145; read-out: pGI50 (converted)) was 3.31 µM. The CC50 (DU-145; [8]) was > 100 µM, the TGI (DU-145; read-out: pTGI (converted)) was 13.2 µM and the Activity (EKVX [2]) was 90.16%. The Activity (MOLT-4 [3]) was 59.94%, the GI50 (K562; read-out: GI50) was 3.22 µM and the CC50 (K562; [7]) was > 100 µM. For the same compound, the TGI (K562; read-out: TGI) was > 100 µM, the GI50 (K562; read-out: pGI50 (converted)) was 3.24 µM and the CC50 (K562; [8]) was > 100 µM. The TGI (K562; read-out: pTGI) was > 100 µM, the GI50 (HOP-92) was 5.45 µM and the TGI (HOP-92) was 31.8 µM. For the same compound, the CC50 (HOP-92; [7]) was > 100 µM, the Activity (HCT-15) was 26.94% and the Activity (CAKI-1) was 93.05%. The LC50 (concentration killing 50% of starting cells) (RPMI-8226) was > 100 µM, the GI50 (RPMI-8226; read-out: GI50) was 4.63 µM and the TGI (RPMI-8226; read-out: TGI) was > 100 µM. The GI50 (RPMI-8226; read-out: pGI50 (converted)) was 4.68 µM, the CC50 (RPMI-8226; [8]) was > 100 µM and the TGI (RPMI-8226; read-out: pTGI (converted)) was > 100 µM. The GI50 (MCF7; read-out: GI50) was 3.76 µM, the CC50 (MCF7; [7]) was > 100 µM and the TGI (MCF7; read-out: TGI) was > 100 µM. For the same compound, the GI50 (MCF7; read-out: pGI50 (converted)) was 3.8 µM, the CC50 (MCF7; [8]) was > 100 µM and the TGI (MCF7; read-out: pTGI (converted)) was > 100 µM. For the same compound, the Activity (OVCAR-5) was 95.38%, the GI50 (EKVX [4]; read-out: GI50) was 5.57 µM and the CC50 (EKVX [4]; [7]) was > 100 µM. For the same compound, the TGI (EKVX [4]; read-out: TGI) was > 100 µM, the GI50 (EKVX [4]; read-out: pGI50 (converted)) was 56.2 µM and the CC50 (EKVX [4]; [8]) was > 100 µM. For the same compound, the TGI (EKVX [4]; read-out: pTGI) was > 100 µM, the Activity (BT-549) was 57.66% and the Activity (MDA-MB-468) was 96.42%. The GI50 (A549 [5]; read-out: GI50) was 2.32 µM, the CC50 (A549 [5]; [7]) was > 100 µM and the TGI (A549 [5]; read-out: TGI) was > 100 µM. The GI50 (A549 [5]; read-out: pGI50 (converted)) was 23.4 µM, the CC50 (A549 [5]; [8]) was > 100 µM and the TGI (A549 [5]; read-out: pTGI (converted)) was > 100 µM. The GI50 (SNB-19) was 4.28 µM, the TGI (SNB-19) was > 100 µM and the CC50 (SNB-19; [7]) was > 100 µM. The LC50 (concentration killing 50% of cells) (MOLT-4 [6]) was > 100 µM, the GI50 (MOLT-4 [6]; read-out: GI50) was 6.93 µM and the TGI (MOLT-4 [6]; read-out: TGI) was > 100 µM. For the same compound, the GI50 (MOLT-4 [6]; read-out: pGI50 (converted)) was 6.92 µM, the CC50 (MOLT-4 [6]; [8]) was > 100 µM and the TGI (MOLT-4 [6]; read-out: pTGI) was > 100 µM. For the same compound, the GI50 (U-251) was 3.84 µM, the TGI (U-251) was 48.2 µM and the CC50 (U-251; [7]) was > 100 µM. For the same compound, the GI50 (NCI-H522) was 2.73 µM, the TGI (NCI-H522) was 9.08 µM and the CC50 (NCI-H522; [7]) was > 100 µM. The GI50 (SK-MEL-2) was 57.9 µM, the TGI (SK-MEL-2) was > 100 µM and the CC50 (SK-MEL-2; [7]) was > 100 µM.
